Measured values from ChEMBL document CHEMBL3232822, “Synthesis of novel spiropyrazoline oxindoles and evaluation of cytotoxicity in cancer cell lines” (Eur J Med Chem, 2014).

Experiments:
MCF7 = assay: Cytotoxicity against human HER2-deficient MCF7 cells expressing estrogen receptor after 48 hrs by MTT assay; format: functional; details: MCF7, 48 h
Procedure, shortened: (§1)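 Cells (HEK 293T, MCF-7, MDA-MB-231 from ATCC) seeded the day before in medium with serum, penicillin G, streptomycin and 2 mM L-glutamine. Compounds in DMSO, serially diluted in medium, final DMSO ≤0.5% (v/v), same in controls. 48 h at 37 °C, 5% CO2. MTT 3 h, formazan dissolved in DMSO, A570. Triplicates, ≥3 experiments. GI50 from % viable cells.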

MDA-MB-231 = assay: Cytotoxicity against human HER2/estrogen receptor-deficient MDA-MB-231 cells after 48 hrs by MTT assay; format: functional; details: MDA-MB-231, 48 h; procedure, shortened: as §1
[1] = Cytotoxicity against HEK293T cells after 48 hrs by MTT assay; format: cell-based, HEK-293T; details: human; procedure, shortened: as §1
HEK-293T = assay: Selectivity index, ratio of GI50 for HEK293T cells to GI50 for human HER2-deficient MCF7 cells; format: functional
[2] = Solubility of the compound at 100 uM; format: physicochemical

Structure (SMILES)	GI50 (MCF7)	GI50 (MDA-MB-231)	GI50 at 48 h [1]	RatioGI50 (HEK-293T)	solubility [2]
O=C1Nc2cc(Cl)ccc2[C@]12[C@@H](c1ccccc1)C(c1ccccc1)=NN2c1ccccc1	27.1 µM	> 50 µM	> 50 µM	>2	Insoluble
O=C1Nc2ccccc2[C@]12[C@@H](c1ccccc1)C(c1ccccc1)=NN2c1ccccc1	> 100 µM	–	–	–	–
O=C1Nc2ccc(Cl)cc2[C@]12[C@@H](c1ccccc1)C(c1ccccc1)=NN2c1ccccc1	37.7 µM	–	–	–	–
COc1ccc(C2=NN(c3ccccc3)[C@]3(C(=O)Nc4c(Cl)cccc43)[C@H]2c2ccccc2)cc1	11.5 µM	> 100 µM	> 100 µM	>8	–
O=C1Nc2cc(Br)ccc2[C@]12[C@@H](c1ccccc1)C(c1ccccc1)=NN2c1ccccc1	9.6 µM	8.3 µM	28.9 µM	3	–
O=C(c1ccccc1)[C@H]1C(c2ccccc2)=NN(c2ccccc2)[C@]12C(=O)Nc1ccc(Cl)cc12	> 100 µM	–	–	–	–
O=C1Nc2ccc(Br)cc2[C@]12CC(c1ccccc1)=NN2	> 100 µM	–	–	–	–
COc1ccc(C2=NN(c3ccccc3)[C@]3(C(=O)Nc4cc(Br)ccc43)[C@H]2c2ccccc2)cc1	7 µM	28.6 µM	> 100 µM	>14	–
CC(C)(C)C1=NN(c2ccccc2)[C@]2(C(=O)Nc3c(Cl)cccc32)[C@H]1c1ccccc1	8.6 µM	6.4 µM	17.8 µM	2	–
O=C1Nc2ccc(Br)cc2[C@]12[C@@H](c1ccccc1)C(c1ccccc1)=NN2c1ccccc1	7.3 µM	> 100 µM	> 100 µM	>13	–
CC(C)(C)C1=NN(c2ccccc2)[C@]2(C(=O)Nc3cc(Cl)ccc32)[C@H]1c1ccccc1	21.7 µM	> 50 µM	> 50 µM	>2	Insoluble
O=C1Nc2ccc(Cl)cc2[C@]12CC(c1ccccc1)=NN2	> 100 µM	–	–	–	–
CCOC(=O)[C@H]1C(c2ccccc2)=NN(c2ccccc2)[C@]12C(=O)Nc1ccc(Cl)cc12	> 100 µM	–	–	–	–
O=C1Nc2ccccc2[C@]12CC(c1ccccc1)=NN2	> 100 µM	–	–	–	–
COc1ccc([C@H]2C(c3ccccc3)=NN(c3ccccc3)[C@]23C(=O)Nc2cc(Cl)ccc23)cc1	> 100 µM	–	–	–	–
COc1ccc(C2=NN(c3ccccc3)[C@]3(C(=O)Nc4cc(Cl)ccc43)[C@H]2c2ccccc2)cc1	42.6 µM	–	–	–	–
CC(C)(C)C1=NN(c2ccccc2)[C@]2(C(=O)Nc3cc(Br)ccc32)[C@H]1c1ccccc1	8.5 µM	15 µM	20.9 µM	2.5	–
COc1ccc(C2=NN(c3ccccc3)[C@]3(C(=O)Nc4ccc(Cl)cc43)[C@H]2c2ccccc2)cc1	33.9 µM	–	–	–	–
